Bioassay records as filed in PubChem BioAssay.
TAAR1 agonist = human TAAR1 agonism; Q96RJ0; CHO RD-HGA16 TAAR1, Fluo-8 calcium fluorescence; vehicle wells 0%, saturating PEA agonist 100%; activation, % at 3 µM; actives 0.99% (n = 360,000);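 active means activation above the mean activation of all test compounds in the run plus 3 SD, cut at about 38% in these data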
Target sequence (Q96RJ0 whole entry, looked up): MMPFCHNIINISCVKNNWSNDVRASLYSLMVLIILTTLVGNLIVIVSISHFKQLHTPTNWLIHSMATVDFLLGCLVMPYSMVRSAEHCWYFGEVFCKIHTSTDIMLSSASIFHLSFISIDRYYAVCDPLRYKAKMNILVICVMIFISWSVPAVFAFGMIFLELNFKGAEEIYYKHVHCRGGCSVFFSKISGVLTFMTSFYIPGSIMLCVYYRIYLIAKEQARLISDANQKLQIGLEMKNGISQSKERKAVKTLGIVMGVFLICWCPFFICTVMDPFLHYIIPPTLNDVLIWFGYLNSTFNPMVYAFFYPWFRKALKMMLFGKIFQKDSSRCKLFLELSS
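Test system: RD-HGA16 (CHO) cells co-expressing Gα16 and hTAAR1 | Doses: Single dose, 3 µM | Schedule: 17-24 h seeding, 75 min 37 °C dye, 30 min RT | Evaluation: % activation from peak over basal fluorescence ratio, DMSO-to-PEA scaled | Technique: Kinetic Fluo-8 calcium fluorescence | Benchmarks: Low control DMSO, high control PEA (EC100)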
OX1R antag-1 = antagonists of human orexin 1 receptor (OX1R). actives 1.8% (n = 330,000). inhibition, % at 6.6 µM. OX1R-expressing cells, FRET antagonist read-out. O43613; in the data active means inhibition mostly above about 38%, no sharp cut-off; inactive means mostly below about 40%
GPR7 antagonist = blocks human GPR7 receptor signaling; actives 1.1% (n = 290,000); GPR7-expressing cells, fluorescence antagonist assay; inhibition, % at 4.4 µM; P48145; in the data active means inhibition above about 16%, passing the limit was not always enough;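 further: cells stimulated with the agonist NPW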
Target sequence (P48145 whole entry, looked up): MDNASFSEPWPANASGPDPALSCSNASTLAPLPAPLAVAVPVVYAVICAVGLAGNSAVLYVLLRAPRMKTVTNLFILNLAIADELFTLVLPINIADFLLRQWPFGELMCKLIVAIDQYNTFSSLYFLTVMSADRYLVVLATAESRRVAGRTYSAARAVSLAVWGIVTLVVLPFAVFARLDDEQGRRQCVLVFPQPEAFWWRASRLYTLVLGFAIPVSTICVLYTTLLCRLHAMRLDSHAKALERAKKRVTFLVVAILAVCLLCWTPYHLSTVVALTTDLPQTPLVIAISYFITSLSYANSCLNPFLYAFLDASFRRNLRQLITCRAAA
OX1R antag-2 = antagonists of human orexin 1 receptor; O43613; CHO/OX1R cells, Fluo-8 calcium fluorescence, orexin A; inhibition, % at 5 µM; actives 0.43% (n = 330,000); AID 434989;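 active means inhibition above its plate's threshold, mean inhibition of all tested compounds on the plate plus 3 SD, cut at about 37% in these data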
CHO parental Ca = counter-screen: ATP calcium response change in parental CHO cells. actives 0.63% (n = 330,000). parental CHO-K1, ATP-induced calcium, Fluo-8 fluorescence. inhibition, % at 5.6 µM;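 active means inhibition above that plate's mean sample inhibition plus 3 SD, cut at about 26% in these data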
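test system = CHO parental line | reagent = ATP stimulus | measured by = intracellular calcium via Fluo-8 no-wash fluorescent dye | control set = ATP and no-ATP DMSO wells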
TAAR1 antagonist = antagonists of human TAAR1 | Q96RJ0 | CHO RD-HGA16 TAAR1, Fluo-8 calcium fluorescence, antagonist | inhibition, % at 3 µM | actives 1.5% (n = 360,000) | AID 624466;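 active means inhibition above a per-plate cutoff, the mean inhibition of test compounds on that plate plus 3 SD, cut at about 49% in these data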
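Material: RD-HGA16 CHO cells with stable hTAAR1 and Gα16; Dosing: single nominal final test compound concentration of 3 µM; Schedule: seeding 17-24 h prior, 75-min 37 °C, 30-min RT dye loading; Detection: kinetic Fluo-8 calcium fluorescence measurement; Measure: % inhibition from peak post-agonist over basal fluorescence ratio; Benchmarks: vehicle and agonist controls.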
GPR7 antag conf = confirmation of human GPR7 antagonists. shares compounds with GPR7 antagonist. GPR7-expressing cells, calcium fluorescence antagonist mode. inhibition, % at 4.4 µM. actives 52% (n = 2,400). AID 1952; in the data active means inhibition above about 24%;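 further: stimulated with the GPR7 agonist NPW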
MCHR1 antagonist = MCHR1 (human) antagonism in GPR7 counter-screen. shares compounds with GPR7 antagonist. MCHR1-expressing cells, fluorescence antagonist assay. inhibition, % at 4.4 µM. actives 62% (n = 2,400). AID 2148; in the data active means inhibition above about 22%
OX1R Ca confirm = confirmation of human orexin 1 receptor antagonists; CHO/OX1R cells, orexin A calcium Fluo-8 fluorescence; inhibition, % at 5 µM; shares compounds with OX1R antag-2; actives 38% (n = 1,100); AID 492963; in the data active means inhibition above about 29%
CHO Ca counter = counter-screen: parental CHO calcium response change, triplicate | shares compounds with OX1R antag-2 | inhibition, % at 5.6 µM | actives 9.3% (n = 1,100) | parental CHO-K1, ATP-induced calcium, Fluo-8 fluorescence;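 active means inhibition above a per-plate limit, the mean inhibition of that plate's test compounds plus 3 SD, cut at about 25% in these data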
A number is an active result; - = inactive; . = not tested or not shown. Rows were chosen to be rich in hits. Some 4.6% of all compounds tested hit in one or more screens of this group.

SMILES | TAAR1 agonist | OX1R antag-1 | GPR7 antagonist | OX1R antag-2 | CHO parental Ca | TAAR1 antagonist | GPR7 antag conf | MCHR1 antagonist | others
CCNC(=O)Nc1cc(S(=O)(=O)Nc2ccc(OC)cc2)ccc1N1CCOCC1 | . | - | . | 41 | - | . | . | . | OX1R Ca confirm=36;CHO Ca counter=75
Cc1sc2ncnc(N3CCC(C(=O)Nc4cc(C(F)(F)F)ccc4OCC(F)(F)F)CC3)c2c1C | - | . | . | . | . | - | . | .
COc1ccc(NC(=O)CN(C)C(=O)c2cccc(S(=O)(=O)N3CCN(C)CC3)c2)cc1 | - | - | . | - | - | - | . | .
Cc1nn(-c2ccc(F)cc2)c(Cl)c1/C=C(\CC(=O)O)c1nc2ccccc2s1 | - | - | 31.4 | - | - | - | - | -
COc1ccc(CNC(=O)C2CC(c3cccc([N+](=O)[O-])c3)=NO2)cc1 (stereo not drawn) | - | - | - | - | - | - | . | .
COC(=O)c1cc(NC(=O)c2c(-c3c(Cl)cccc3Cl)noc2C)ccc1N1CCOCC1 | - | - | 24 | - | - | - | - | -
CCOc1ccc2c(c1)C(=O)C(=O)N2CC1COc2ccccc2O1 (stereo not drawn) | - | - | - | - | - | - | . | .
COc1ccc(CN([C@H](CO)CC(C)C)S(=O)(=O)N(Cc2ccccc2)[C@H](CO)CC(C)C)cc1 | - | - | . | 67 | - | - | . | . | OX1R Ca confirm=-;CHO Ca counter=-
COc1ccc(NC(=O)Nc2ccc3c(c2)N(C)C(=O)CS3)cc1OC | - | - | - | - | - | - | . | .
CCS(=O)(=O)c1ncc(Cl)c(C(=O)Nc2ccc(C)cc2)n1 | - | - | 53 | - | - | - | 52 | 84 | OX1R Ca confirm=32;CHO Ca counter=-
CCOC(=O)Nc1ccc2c(c1)N(C(=O)CN1CCN(C)CC1)c1ccccc1S2 | - | - | - | - | - | - | . | .
Brc1cc2c(cc1/C=N/Nc1nc(N3CCCCC3)nc(N3CCCCC3)n1)OCO2 | . | . | 25 | . | . | . | - | -
CCOC(=O)CCCCCC(=O)Nc1ccc2c(c1)C(=O)N([C@H](C)CO)C[C@@H](C)[C@@H](CN(C)C(=O)CCC(F)(F)F)OCCCC[C@H](C)O2 | - | . | . | . | . | - | . | .
CCOC(=O)C1=C(c2ccccc2)NC(=O)NC1c1ccc(O)c(Cl)c1 (stereo not drawn) | - | - | 74.6 | - | - | - | 66.1 | 49.0
CCOc1ccccc1N1CCN(C(=O)/C=C/c2cccc([N+](=O)[O-])c2)CC1 | - | - | 21 | - | - | - | 32 | 41
COc1ccc2c(c1)C(=O)C(=O)N2CC1COc2ccccc2O1 (stereo not drawn) | - | - | 31 | - | - | - | - | 27
CC(C)(C)NC(=O)COC(=O)c1ccc(NC(=O)CC#N)cc1 | - | - | - | - | - | - | . | . | OX1R Ca confirm=-;CHO Ca counter=-
CC(=O)c1ccc(OCc2cc(C(=O)N(C)CCOc3ccc(C)cc3)no2)cc1 | - | - | - | - | - | - | . | . | OX1R Ca confirm=-;CHO Ca counter=-
Fc1ccc(NC(=S)NCCc2ccccc2)c(F)c1F | - | - | 28.0 | - | - | - | - | 55.1
Cc1nc(SCc2ccc(Cl)c(Cl)c2)n[nH]1 | - | . | - | . | . | - | . | .
CCCCn1c(N)c(N(Cc2ccccc2OC)C(=O)COc2ccccc2C#N)c(=O)[nH]c1=O | - | - | 27.3 | - | - | - | - | -
CCOc1ccc(-c2c(C(=O)N/N=C(\C)c3ccccc3OC)nnn2-c2nonc2N)cc1 | - | - | - | - | - | - | . | .
COc1cc(C(=O)N/N=C/c2ccc(OC(=O)c3ccccc3Cl)c(OC)c2)ccc1O | . | . | - | . | . | . | . | .
CC(=O)Nc1ccc(N=Cc2c(O)c3ccccc3oc2=O)cc1 | - | . | - | . | . | - | . | .
CC(=O)NC(NC(=S)Nc1ccc(N=Nc2ccccc2)cc1)C(Cl)(Cl)Cl (stereo not drawn) | - | - | - | - | - | - | . | . | OX1R Ca confirm=41;CHO Ca counter=-
SMILES | TAAR1 agonist | OX1R antag-1 | GPR7 antagonist | OX1R antag-2 | CHO parental Ca | TAAR1 antagonist | GPR7 antag conf | MCHR1 antagonist | others
CCc1ccccc1NC(=O)CNC(=O)CCC(=O)c1cc(C)sc1C | - | . | . | . | . | - | . | .
CC(C)Nc1ccc(Nc2ccnc3cc4ccccc4cc23)cc1 | - | - | - | - | - | - | . | .
O=C(Nc1ccc(C(=O)NCCCN2CCN(c3ccc(F)cc3)CC2)cc1)C1=CSCCO1 | 45 | - | 36 | - | - | - | 56 | 74 | OX1R Ca confirm=44;CHO Ca counter=27
CC(=O)Nc1ccc(S(=O)(=O)N2CCN(c3nc4ccccc4n3CC(C)C)CC2)cc1 | - | . | 27.4 | . | . | - | - | -
Cc1cc(C(=O)N2CCC(Cc3ccccc3)CC2)ccc1[N+](=O)[O-] | - | - | . | - | - | - | . | -
CCCCn1c(SCC(=O)N2CCOCC2)nnc1-c1cccs1 | . | - | - | - | - | . | . | .
CCN(C(=O)c1cc2c(s1)-c1ccccc1OC2)c1cc(OC)ccc1OC | - | - | 31 | - | 35 | - | 50 | 56
Cc1ccc2nc3c(cc(C(=O)NCC4CCCO4)n3C)c(=O)n2c1 (stereo not drawn) | . | . | - | . | . | . | . | .
S=C(NCC1CCCO1)NC1CCCC1 (stereo not drawn) | - | - | - | - | - | - | . | .
O=C(Nc1ccc(Cl)c(Cl)c1)N1CCOCC1 | - | . | - | . | . | - | . | .
Cc1ccc(C(CC(=O)N2CCNCC2)c2ccccc2)c(O)c1C (stereo not drawn) | - | - | 33 | - | - | - | - | - | OX1R Ca confirm=41;CHO Ca counter=31
CN(c1ccc(C(=O)N2CCN(Cc3ccccc3)CC2)cc1)S(=O)(=O)c1ccc(Cl)cc1 | - | - | 32 | - | - | - | - | 33
O=C(COC(=O)/C=C/c1ccc(Cl)cc1Cl)Nc1cc(C(F)(F)F)ccc1N1CCOCC1 | - | - | - | - | - | - | . | .
COc1ccccc1[C@@]1(C)ON(c2ccccc2C(F)(F)F)C1=O | - | - | . | - | - | - | . | .
CCOC(=O)C1=CC[C@@H](c2ccccc2Cl)N(S(=O)(=O)c2ccc(C)cc2)[C@H]1C(=O)OCC | - | - | . | 60 | - | - | . | . | OX1R Ca confirm=-;CHO Ca counter=-
O=C(Oc1ccccc1C(=O)Oc1ccccc1)c1cccnc1 | - | - | - | - | - | - | . | .
CCc1ccc(NC(=O)C/C(C)=N/NC(=O)COc2ccc(C)cc2Br)cc1 | - | - | 42 | - | - | - | - | -
O=C(O)c1ccccc1C(=O)OC1CCCC2CCCC21 (stereo not drawn) | - | . | . | . | . | - | . | .
O=C(Nc1ccc(Br)cc1)N1CCc2ccccc2C1 | - | - | - | - | - | - | . | .
